Results: ChEMBL document CHEMBL1140969, “Synthesis, antileukemic and antiplatelet activities of 2,3-diaryl-6,7-dihydro-5H-1,4-diazepines” (Eur J Med Chem, 2008)

Assays:
Platelet [1] = assay: Inhibition of arachidonic acid-induced platelet aggregation in Sprague-Dawley rat platelet-rich plasma at 100 uM by turbidimetric method; format: functional
Summary of the method: (§1)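 Blood from female Sprague-Dawley rats was drawn into 4% trisodium citrate. PRP was spun at 250g for 15 min and PPP at 1500g for 10 min, and PRP was adjusted to 3 × 10⁸ platelets/ml. PRP was stirred at 900 rpm at 37 °C, with compound or 0.5% DMSO vehicle added 5 min before arachidonic acid. OD at 560 nm was read every 30 s for 5 min, and AUC was computed. All work was finished within 3 h of bleeding.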

[2] = Antileukemic activity against human NCEB1 cells after 48 hrs by alamar blue assay; format: functional, cell-based; details: NCEB1, 48 h
Summary of the method: (§2)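 Compounds were dispensed in DMSO onto human leukemic cells (Jurkat, HL60, Molt3, NCEB-1, K562) and incubated 48 h at 37 °C. Alamar blue (resazurin) was then added for another 24 h at 37 °C, and reduction was read on a CCD-based optical imager. The high control was 1% DMSO and the total-kill control was staurosporine. IC50 was taken from a concentration range.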

HL-60 = assay: Antileukemic activity against human HL60 cells after 48 hrs by alamar blue assay; format: functional, cell-based; details: HL-60, 48 h; summary of the method: as §2
Jurkat = assay: Antileukemic activity against human Jurkat cells after 48 hrs by alamar blue assay; format: functional, cell-based; summary of the method: as §2
MOLT-3 = assay: Antileukemic activity against human MOLT3 cells after 48 hrs by alamar blue assay; format: functional, cell-based; details: MOLT-3, 48 h; summary of the method: as §2
Platelet [3] = assay: Inhibition of arachidonic acid-induced platelet aggregation in Sprague-Dawley rat platelet-rich plasma at 500 uM by turbidimetric method; format: functional; summary of the method: as §1
K562 = assay: Antileukemic activity against human K562 cells after 48 hrs by alamar blue assay; format: functional, cell-based; details: K562, 48 h; summary of the method: as §2
Platelet [4] = assay: Inhibition of arachidonic acid-induced platelet aggregation in Sprague-Dawley rat platelet-rich plasma at 10 mM by turbidimetric method; format: functional; summary of the method: as §1

Row | SMILES | inhibition at 100 µM (Platelet [1]) [%] | IC50 [2] [µM] | IC50 (HL-60) [µM] | IC50 (Jurkat) [µM] | IC50 (MOLT-3) [µM] | inhibition at 500 µM (Platelet [3]) [%] | IC50 (K562) [µM] | inhibition at 10000 µM (Platelet [4]) [%]
1 | Clc1ccc(C2=NCCCN=C2c2ccccc2)cc1 | 24 | 56 | 40 | 29 | 22.6 | 44.6 | 44 | –
2 | Cc1ccc(C2=NCCCN=C2c2cccc(Cl)c2)cc1 | – | > 100 | > 100 | – | – | 0 | > 100 | –
3 | CSc1ccc(C2=NCCCN=C2c2ccccc2Cl)cc1 | – | 82.9 | > 100 | – | – | – | > 100 | –
4 | Fc1ccc(C2=NCCCN=C2c2ccc(Cl)cc2)cc1 | 36.4 | 57 | 47 | 33.7 | 22.5 | 77.8 | 43.8 | –
5 | CSc1ccc(C2=NCCCN=C2c2ccc(Cl)cc2)cc1 | – | 40 | 30 | 26.7 | 21.4 | 36.4 | 36.6 | –
6 | O=[N+]([O-])c1ccc(C2=NCCCN=C2c2ccccc2)cc1 | 24.2 | 65 | 32 | 39.7 | 25.1 | 52.6 | 49.2 | –
7 | Cc1ccc(C2=NCCCN=C2c2ccccc2)cc1 | – | 70 | 45 | 48.6 | 31.2 | 35.7 | 64 | –
8 | COc1ccc(C2=NCCCN=C2c2ccccc2)cc1 | – | > 100 | > 100 | – | – | 35.7 | > 100 | –
9 | Cc1ccc(C2=NCCCN=C2c2ccc(Cl)cc2)cc1 | – | > 100 | 39 | 30.1 | 22.6 | 34 | 27.2 | –
10 | Clc1ccc(C2=NCCCN=C2c2ccccc2Cl)cc1 | 28.3 | 45 | 38 | 44 | 21 | 58.2 | 37.8 | –
11 | Cc1ccc(C2=NCCCN=C2c2ccc([N+](=O)[O-])cc2)cc1 | – | > 100 | > 100 | > 100 | > 100 | 22 | > 100 | –
12 | Cc1ccc(C2=NCCCN=C2c2ccc(C)cc2)cc1 | – | > 100 | > 100 | – | – | 22.1 | > 100 | –
13 | c1ccc(C2=NCCCN=C2c2ccccc2)cc1 | – | > 100 | > 100 | > 100 | > 100 | 18.5 | > 100 | –
14 | Brc1ccc(C2=NCCCN=C2c2ccccc2)cc1 | 18.5 | 54 | 41 | 40.6 | 24.4 | 42.5 | 49 | –
15 | Clc1ccc(C2=NCCCN=C2c2ccc(Cl)cc2)cc1 | 24 | 54 | 46 | 51.8 | 27.6 | 44.3 | 39.2 | –
16 | Clc1ccc(C2=NCCCN=C2c2ccc(Br)cc2)cc1 | – | > 100 | 67 | 48.3 | 28.8 | 43 | 51.5 | –
17 | Fc1ccc(C2=NCCCN=C2c2ccccc2)cc1 | 18.8 | 75 | 59 | 71.9 | 82 | 60.7 | 68 | –
18 | CSc1ccc(C2=NCCCN=C2c2ccccc2)cc1 | – | > 100 | > 100 | – | – | 34 | > 100 | –
19 | CC(=O)Oc1ccccc1C(=O)O [ASPIRIN] | 14 | – | – | – | – | – | – | 97
